Laboratory results taken from ChEMBL document CHEMBL3785055, “Arginine-linked neomycin B dimers: synthesis, rRNA binding, and resistance enzyme activity” (Medchemcomm, 2016).
pIC50: −log10 of the molar value. Converted amounts (≈) assume the structure as drawn. The source made the active and inactive calls. No cut-off for these calls is given here.

What was measured:
Escherichia coli [1] = test: Displacement of F-NEO from Escherichia coli rRNA A-site at 0.1 uM by fluorescence assay
Procedure, shortened: (§1)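 Single-point competitive screen: compound at 0.1 μM added to 0.1 μM F-NEO:A-site RNA complex. Displacement read as emission increase over complex alone (ΔF), expressed as % of fluorescence of 0.1 μM F-NEO. Buffer 10 mM HEPES, 50 mM NaCl, 0.4 mM EDTA, pH 7.0; at least duplicates.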

Homo sapiens = organism: Homo sapiens; test: Displacement of F-NEO from human rRNA A-site at 0.1 uM by fluorescence assay; procedure, shortened: as §1
Bacillus cereus = test: Antibacterial activity against Bacillus cereus ATCC 11778 after 16 to 20 hrs by MTT assay; format: functional
Procedure, shortened: (§2)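 Strains grown in LB 24 h at 37 °C, 250 rpm; overnight culture diluted 1:1000, grown 4 h, diluted 1:1000 again and added to microplates. Incubation 16–20 h at 37 °C; growth read visually and with MTT (1 mg/mL).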

[2] = test system: Staphylococcus epidermidis; test: Antibacterial activity against Staphylococcus epidermidis ATCC 12228 after 16 to 20 hrs by MTT assay; format: functional; procedure, shortened: as §2
Staphylococcus aureus [3] = test: Antibacterial activity against Staphylococcus aureus ATCC 25923 after 16 to 20 hrs by MTT assay; format: functional; procedure, shortened: as §2
[4] = Displacement of F-NEO from Escherichia coli rRNA A-site by fluorescence assay
[5] = Displacement of F-NEO from human rRNA A-site by fluorescence assay
[6] = Selectivity factor, ratio of IC50 for human rRNA A-site to IC50 for Escherichia coli rRNA A-site
Procedure, shortened: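 Ratio from F-NEO displacement titrations, 0.002–2.0 μM compound against 0.1 μM F-NEO:A-site complex (485/535 nm). Measured IC50 stands in for the unmeasurable competition constants in Kd(human)/Kd(E. coli) = 5.75 × K(E. coli)/K(human). Buffer 10 mM HEPES, 50 mM NaCl, 0.4 mM EDTA, pH 7.0.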

Escherichia coli [7] = test: Activity at Escherichia coli AAC(3)-4 at 100 uM in presence of AcCoA by Ellmans method relative to NEO
Procedure, shortened: (§3)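 Acetylation followed by Ellman's method at 412 nm, 2 mM DTNB, 100 μM compound, 25 °C, triplicate, rates normalized to NEO. AcCoA 500 μM for Eis, 150 μM for AAC(3)-IV; enzyme 0.5 μM for Eis, 0.125 μM for AAC(3)-IV; 50 mM buffer.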

Staphylococcus aureus [8] = test: Activity at Staphylococcus aureus APH(2'')-1a at 100 uM in presence of […] by […] relative to NEO
[9] = test system: Mycobacterium tuberculosis; test: Activity at Mycobacterium tuberculosis AAC(2')-1c at 100 uM in presence of AcCoA by Ellmans method relative to NEO
Procedure, shortened: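 N-acetylation by AAC(2')-Ic (0.125 μM enzyme) of 100 μM compound with 150 μM AcCoA and 2 mM DTNB in 100 mM buffer, 25 °C. Thiol release followed at 412 nm (ε = 14,150 M⁻¹cm⁻¹). Rates normalized to neomycin B, triplicate.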

Staphylococcus aureus [10] = test: Activity at Staphylococcus aureus AAC(6')-1e/APH(2'')-1a in presence of AcCoA by Ellmans method relative to NEO
[11] = Activity at APH(3')-1a (unknown origin) at 100 uM in presence of […] by […] relative to NEO
[12] = Activity at Eis (unknown origin) at 100 uM in presence of AcCoA by Ellmans method relative to NEO; procedure, shortened: as §3

What does the source list for `N=C(N)NCCC[C@H](N)C(=O)NCCCn1cc(-c2cccc(-c3cn(CCCNC(=O)[C@@H](N)CCCNC(=N)N)nn3)c2)nn1`?
Activity (Escherichia coli [1]): inactive; Activity (Homo sapiens): inactive

With `NC[C@@H]1O[C@@H](O[C@H]2[C@H](O[C@H]3O[C@@H](Cn4cc(-c5cc(C(=O)O)cc(-c6cn(C[C@H]7O[C@@H](O[C@@H]8[C@@H](O)[C@H](N)C[C@H](N)[C@H]8O[C@@H]8O[C@@H](CN)[C@H](O)[C@@H](O)[C@@H]8N)[C@H](O)[C@@H]7O[C@H]7O[C@@H](CN)[C@@H](O)[C@H](O)[C@H]7N)nn6)c5)nn4)[C@H](O[C@H]4O[C@@H](CN)[C@@H](O)[C@H](O)[C@H]4N)[C@@H]3O)[C@@H](O)[C@H](N)C[C@@H]2N)[C@@H](N)[C@H](O)[C@H]1O` (stereo in doubt) as the molecule, how does the MIC (Bacillus cereus) read?
Its MIC is 3 µM (≈ 4.35 µg/mL).

What about the MIC [2] of the same molecule?
The MIC was 13 µM (≈ 18.8 µg/mL).

What about the MIC (Staphylococcus aureus [3]) of the same molecule?
The MIC was 13 µM (≈ 18.8 µg/mL).

What about the pIC50 [4] of the same molecule?
The pIC50 was 4.29.

And the pIC50 [5]?
The pIC50 was 4.30.

What about the Ratio IC50 [6] of the same molecule?
The Ratio IC50 was 5.6.

What about the Activity (Escherichia coli [7]) of the same molecule?
Its Activity is “Active”.

What about the Activity (Staphylococcus aureus [8]) of the same molecule?
The Activity was “inactive”.

And the Activity [9]?
Its Activity is “inactive”.

And the Activity (Staphylococcus aureus [10])?
The Activity was “inactive”.

What about the Activity [11] of the same molecule?
Its Activity is “inactive”.

And the Activity [12]?
The Activity was “inactive”.

Which MIC (Bacillus cereus) does the source give for `N=C(N)NCCC[C@H](NC(=O)CNC(=O)c1cc(-c2cn(C[C@H]3O[C@@H](O[C@@H]4[C@@H](O)[C@H](N)C[C@H](N)[C@H]4O[C@H]4O[C@H](CN)[C@@H](O)[C@H](O)[C@H]4N)[C@H](O)[C@@H]3O[C@H]3O[C@@H](CN)[C@@H](O)[C@H](O)[C@H]3N)nn2)cc(-c2cn(C[C@H]3O[C@@H](O[C@H]4[C@H](O)[C@@H](N)C[C@@H](N)[C@@H]4O[C@@H]4O[C@@H](CN)[C@H](O)[C@@H](O)[C@@H]4N)[C@H](O)[C@@H]3O[C@H]3O[C@@H](CN)[C@@H](O)[C@H](O)[C@H]3N)nn2)c1)C(N)=O` (stereo in doubt) here?
Its MIC is 1.6 µM (≈ 2.66 µg/mL).

What about the MIC [2] of the same molecule?
Its MIC is over 50 µM.

What about the MIC (Staphylococcus aureus [3]) of the same molecule?
Its MIC is 50 µM (≈ 83.1 µg/mL).

And the pIC50 [4]?
Its pIC50 is 4.21.

And the pIC50 [5]?
The pIC50 was 4.24.

And the Ratio IC50 [6]?
The Ratio IC50 was 5.3.

What about the Activity (Escherichia coli [7]) of the same molecule?
The Activity was “Active”.

What about the Activity (Staphylococcus aureus [8]) of the same molecule?
Its Activity is “inactive”.

And the Activity [9]?
Its Activity is “inactive”.

What about the Activity (Staphylococcus aureus [10]) of the same molecule?
The Activity was “inactive”.

And the Activity [11]?
Its Activity is “inactive”.

What about the Activity [12] of the same molecule?
Its Activity is “inactive”.

What does the source list for `N=C(N)NCCC[C@@H](NC(=O)c1cc(-c2cn(C[C@@H]3O[C@H](O[C@@H]4[C@@H](O)[C@H](N)C[C@H](N)[C@H]4O[C@@H]4O[C@@H](CN)[C@H](O)[C@@H](O)[C@@H]4N)[C@@H](O)[C@H]3O[C@H]3O[C@@H](CN)[C@@H](O)[C@H](O)[C@H]3N)nn2)cc(-c2cn(C[C@H]3O[C@@H](O[C@@H]4[C@@H](O)[C@H](N)C[C@H](N)[C@H]4O[C@@H]4O[C@@H](CN)[C@H](O)[C@@H](O)[C@@H]4N)[C@H](O)[C@@H]3O[C@H]3O[C@@H](CN)[C@@H](O)[C@H](O)[C@H]3N)nn2)c1)C(N)=O` (stereo in doubt)?
MIC (Bacillus cereus): 3 µM (≈ 4.81 µg/mL); MIC [2]: > 50 µM; MIC (Staphylococcus aureus [3]): > 50 µM; pIC50 [4]: 4.26; pIC50 [5]: 4.15; Ratio IC50 [6]: 7.4; Activity (Escherichia coli [7]): 30%; Activity (Staphylococcus aureus [8]): inactive; Activity [9]: inactive; Activity (Staphylococcus aureus [10]): inactive; Activity [11]: inactive; Activity [12]: inactive
